From ChEMBL document CHEMBL5303300, “EUbOPEN Chemogenomics Library - Multiplex” (2023)
Values joined by “and” are separate entries in the source; they are usually repeats but may differ in a detail not shown here. Equal values may be shown once.

Tested on: U2OS
Test: Multiplex assay against U2OS
Type: toxicity, cell-based
Settings: human, number of replicates 2
Outline: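 Live cells were stained at seeding with Hoechst33342, BioTracker Green Microtubule Cytoskeleton Dye, MitoTracker Red and Annexin V Alexa Fluor 680, then imaged on a CQ1 microscope at 37°C and 5% CO2 after compound addition. CellPathfinder machine-learning gating split cells into Hoechst high-intensity objects or normal cells. Normal cells were split into healthy, pyknosed or fragmented nuclei, and pyknosed cells into mitotic or apoptotic. Tubulin, mitochondrial-mass and membrane-permeability phenotypes are per cents of healthy-nucleus cells.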

[1] = 12 h, 1 µM, compound concentration 1 uM
[2] = 12 h, 10 µM, compound concentration 10 uM
[3] = 24 h, 1 µM, compound concentration 1 uM
[4] = 24 h, 10 µM, compound concentration 10 uM
[5] = 48 h, 1 µM, compound concentration 1 uM
[6] = 48 h, 10 µM, compound concentration 10 uM

In the case of `COc1cc(Br)c(S(=O)(=O)Nc2ccc(C(F)(F)F)c(O[C@@H]3CCN(C)C3)c2)cc1OC`, the “Population Fragmented Nuclei (%)” value [1] is reported as 10% and 4%, the “Population Healthy Nuclei (%)” value [1] is reported as 80% and 88% and the “Population Hoechst High Intensity Objects (%)” value [1] is reported as 0%. For the same compound, the “Population Membrane Permeable-Phenotype (%)” value [1] was 4% and 0%, the “Population Mitochondria Different-Phenotype (%)” value [1] was 0% and the “Population Mitotic Cells (%)” value [1] was 100% and 46%. For the same compound, the “Population Normal (%)” value [1] was 100%, the “Population Pyknosed Nuclei (%)” value [1] was 10% and 7% and the “Population Tubulin-Different-Phenotype (%)” value [1] was 66% and 89%. The “Population Apoptotic (%)” value [2] was 60% and 78%, the “Population Healthy Nuclei (%)” value [2] was 67% and 85% and the “Population Hoechst High Intensity Objects (%)” value [2] was 0%. For the same compound, the “Population Membrane Permeable-Phenotype (%)” value [2] was 4% and 0%, the “Population Mitochondria Different-Phenotype (%)” value [2] was 4% and 0% and the “Population Mitotic Cells (%)” value [2] was 40% and 21%. The “Population Normal (%)” value [2] was 100%, the “Population Pyknosed Nuclei (%)” value [2] was 16% and 10% and the “Population Tubulin-Different-Phenotype (%)” value [2] was 66% and 59%. For the same compound, the “Population Apoptotic (%)” value [3] was 66% and 47%, the “Population Fragmented Nuclei (%)” value [3] was 7% and 3% and the “Population Healthy Nuclei (%)” value [3] was 85% and 88%. For the same compound, the “Population Hoechst High Intensity Objects (%)” value [3] was 0%, the “Population Membrane Permeable-Phenotype (%)” value [3] was 0% and 3% and the “Population Mitochondria Different-Phenotype (%)” value [3] was 0%. For the same compound, the “Population Mitotic Cells (%)” value [3] was 33% and 52%, the “Population Normal (%)” value [3] was 100% and the “Population Pyknosed Nuclei (%)” value [3] was 7%. The “Population Tubulin-Different-Phenotype (%)” value [3] was 77% and 87%, the “Population Fragmented Nuclei (%)” value [4] was 8% and 2% and the “Population Healthy Nuclei (%)” value [4] was 75% and 85%. For the same compound, the “Population Hoechst High Intensity Objects (%)” value [4] was 0%, the “Population Membrane Permeable-Phenotype (%)” value [4] was 0% and 2% and the “Population Mitochondria Different-Phenotype (%)” value [4] was 3% and 2%. The “Population Mitotic Cells (%)” value [4] was 83% and 48%, the “Population Normal (%)” value [4] was 100% and the “Population Pyknosed Nuclei (%)” value [4] was 16% and 11%. The “Population Tubulin-Different-Phenotype (%)” value [4] was 70% and 74%, the “Population Apoptotic (%)” value [5] was 30% and 51% and the “Population Healthy Nuclei (%)” value [5] was 69% and 89%. The “Population Hoechst High Intensity Objects (%)” value [5] was 0%, the “Population Membrane Permeable-Phenotype (%)” value [5] was 0% and 1% and the “Population Mitochondria Different-Phenotype (%)” value [5] was 0%. The “Population Mitotic Cells (%)” value [5] was 69% and 48%, the “Population Normal (%)” value [5] was 100% and 99% and the “Population Pyknosed Nuclei (%)” value [5] was 14% and 7%. For the same compound, the “Population Tubulin-Different-Phenotype (%)” value [5] was 79% and 91%, the “Population Apoptotic (%)” value [6] was 57% and 61% and the “Population Fragmented Nuclei (%)” value [6] was 9% and 1%. The “Population Healthy Nuclei (%)” value [6] was 79% and 91%, the “Population Hoechst High Intensity Objects (%)” value [6] was 0% and the “Population Membrane Permeable-Phenotype (%)” value [6] was 9% and 1%. For the same compound, the “Population Mitochondria Different-Phenotype (%)” value [6] was 5% and 0%, the “Population Mitotic Cells (%)” value [6] was 42% and 38% and the “Population Normal (%)” value [6] was 100%. For the same compound, the “Population Pyknosed Nuclei (%)” value [6] was 10% and 6% and the “Population Tubulin-Different-Phenotype (%)” value [6] was 92% and 81%.
In the case of `CCN1CCN(Cc2ccc(C(=O)Nc3ccc(C)c(Oc4ccc5c(c4)CC(=O)N5)c3)cc2C(F)(F)F)CC1.Cl.Cl`, the “Population Apoptotic (%)” value [1] is reported as 50%, the “Population Healthy Nuclei (%)” value [1] is reported as 82% and 64% and the “Population Hoechst High Intensity Objects (%)” value [1] is reported as 0% and 3%. The “Population Membrane Permeable-Phenotype (%)” value [1] was 0%, the “Population Mitochondria Different-Phenotype (%)” value [1] was 4% and 0% and the “Population Mitotic Cells (%)” value [1] was 50%. The “Population Normal (%)” value [1] was 100% and 96%, the “Population Pyknosed Nuclei (%)” value [1] was 12% and 19% and the “Population Tubulin-Different-Phenotype (%)” value [1] was 60% and 40%. The “Population Apoptotic (%)” value [2] was 42% and 45%, the “Population Fragmented Nuclei (%)” value [2] was 15% and 8% and the “Population Healthy Nuclei (%)” value [2] was 57% and 69%. The “Population Hoechst High Intensity Objects (%)” value [2] was 1% and 0%, the “Population Membrane Permeable-Phenotype (%)” value [2] was 33% and 14% and the “Population Mitochondria Different-Phenotype (%)” value [2] was 46%. For the same compound, the “Population Mitotic Cells (%)” value [2] was 57% and 54%, the “Population Normal (%)” value [2] was 98% and 100% and the “Population Pyknosed Nuclei (%)” value [2] was 26% and 22%. For the same compound, the “Population Tubulin-Different-Phenotype (%)” value [2] was 83% and 81%, the “Population Apoptotic (%)” value [3] was 66% and 63% and the “Population Fragmented Nuclei (%)” value [3] was 5% and 2%. The “Population Healthy Nuclei (%)” value [3] was 71% and 81%, the “Population Hoechst High Intensity Objects (%)” value [3] was 2% and 0% and the “Population Membrane Permeable-Phenotype (%)” value [3] was 0%. For the same compound, the “Population Mitochondria Different-Phenotype (%)” value [3] was 7% and 3%, the “Population Mitotic Cells (%)” value [3] was 33% and 36% and the “Population Normal (%)” value [3] was 97% and 100%. For the same compound, the “Population Pyknosed Nuclei (%)” value [3] was 23% and 15%, the “Population Tubulin-Different-Phenotype (%)” value [3] was 51% and 64% and the “Population Apoptotic (%)” value [4] was 65% and 64%. For the same compound, the “Population Fragmented Nuclei (%)” value [4] was 12% and 8%, the “Population Healthy Nuclei (%)” value [4] was 54% and 64% and the “Population Hoechst High Intensity Objects (%)” value [4] was 0%. The “Population Membrane Permeable-Phenotype (%)” value [4] was 29% and 26%, the “Population Mitochondria Different-Phenotype (%)” value [4] was 76% and 74% and the “Population Mitotic Cells (%)” value [4] was 35%. The “Population Normal (%)” value [4] was 100%, the “Population Pyknosed Nuclei (%)” value [4] was 32% and 27% and the “Population Tubulin-Different-Phenotype (%)” value [4] was 61% and 86%. The “Population Apoptotic (%)” value [5] was 78% and 66%, the “Population Fragmented Nuclei (%)” value [5] was 4% and 1% and the “Population Healthy Nuclei (%)” value [5] was 72% and 85%. The “Population Hoechst High Intensity Objects (%)” value [5] was 1% and 0%, the “Population Membrane Permeable-Phenotype (%)” value [5] was 4% and 1% and the “Population Mitochondria Different-Phenotype (%)” value [5] was 2% and 1%. The “Population Mitotic Cells (%)” value [5] was 21% and 33%, the “Population Normal (%)” value [5] was 98% and 99% and the “Population Pyknosed Nuclei (%)” value [5] was 22% and 13%. The “Population Tubulin-Different-Phenotype (%)” value [5] was 59% and 70%, the “Population Apoptotic (%)” value [6] was 83% and 80% and the “Population Fragmented Nuclei (%)” value [6] was 9% and 10%. For the same compound, the “Population Healthy Nuclei (%)” value [6] was 29% and 49%, the “Population Hoechst High Intensity Objects (%)” value [6] was 1% and 0% and the “Population Membrane Permeable-Phenotype (%)” value [6] was 66% and 31%. For the same compound, the “Population Mitochondria Different-Phenotype (%)” value [6] was 60% and 81%, the “Population Mitotic Cells (%)” value [6] was 16% and 19% and the “Population Normal (%)” value [6] was 98% and 99%. For the same compound, the “Population Pyknosed Nuclei (%)” value [6] was 60% and 40% and the “Population Tubulin-Different-Phenotype (%)” value [6] was 80% and 81%.
With `Br.Cc1cccc(C2CN(C)CCc3c2cc(O)c(O)c3Cl)c1` (centres undefined) the “Population Apoptotic (%)” value [1] was 80% and 65%, the “Population Healthy Nuclei (%)” value [1] was 61% and 87% and the “Population Hoechst High Intensity Objects (%)” value [1] was 0%. For the same compound, the “Population Membrane Permeable-Phenotype (%)” value [1] was 0%, the “Population Mitochondria Different-Phenotype (%)” value [1] was 0% and the “Population Mitotic Cells (%)” value [1] was 20% and 35%. The “Population Normal (%)” value [1] was 100%, the “Population Pyknosed Nuclei (%)” value [1] was 10% and 7% and the “Population Tubulin-Different-Phenotype (%)” value [1] was 51% and 83%. For the same compound, the “Population Fragmented Nuclei (%)” value [2] was 4% and 14%, the “Population Healthy Nuclei (%)” value [2] was 88% and 80% and the “Population Hoechst High Intensity Objects (%)” value [2] was 0%. For the same compound, the “Population Membrane Permeable-Phenotype (%)” value [2] was 1% and 0%, the “Population Mitochondria Different-Phenotype (%)” value [2] was 1% and 0% and the “Population Mitotic Cells (%)” value [2] was 41% and 100%. The “Population Normal (%)” value [2] was 100%, the “Population Pyknosed Nuclei (%)” value [2] was 7% and 4% and the “Population Tubulin-Different-Phenotype (%)” value [2] was 88% and 35%. The “Population Apoptotic (%)” value [3] was 56% and 50%, the “Population Healthy Nuclei (%)” value [3] was 91% and 73% and the “Population Hoechst High Intensity Objects (%)” value [3] was 0%. For the same compound, the “Population Membrane Permeable-Phenotype (%)” value [3] was 0% and 3%, the “Population Mitochondria Different-Phenotype (%)” value [3] was 0% and the “Population Mitotic Cells (%)” value [3] was 43% and 50%. The “Population Normal (%)” value [3] was 100%, the “Population Pyknosed Nuclei (%)” value [3] was 6% and 13% and the “Population Tubulin-Different-Phenotype (%)” value [3] was 85% and 48%. The “Population Apoptotic (%)” value [4] was 58% and 50%, the “Population Healthy Nuclei (%)” value [4] was 89% and 62% and the “Population Hoechst High Intensity Objects (%)” value [4] was 0%. For the same compound, the “Population Membrane Permeable-Phenotype (%)” value [4] was 0% and 10%, the “Population Mitochondria Different-Phenotype (%)” value [4] was 1% and 0% and the “Population Mitotic Cells (%)” value [4] was 41% and 50%. For the same compound, the “Population Normal (%)” value [4] was 100%, the “Population Pyknosed Nuclei (%)” value [4] was 8% and 12% and the “Population Tubulin-Different-Phenotype (%)” value [4] was 83% and 40%. For the same compound, the “Population Apoptotic (%)” value [5] was 42% and 46%, the “Population Healthy Nuclei (%)” value [5] was 72% and 90% and the “Population Hoechst High Intensity Objects (%)” value [5] was 0%. For the same compound, the “Population Membrane Permeable-Phenotype (%)” value [5] was 2% and 0%, the “Population Mitochondria Different-Phenotype (%)” value [5] was 0% and the “Population Mitotic Cells (%)” value [5] was 57% and 53%. For the same compound, the “Population Normal (%)” value [5] was 100%, the “Population Pyknosed Nuclei (%)” value [5] was 11% and 5% and the “Population Tubulin-Different-Phenotype (%)” value [5] was 60% and 91%. For the same compound, the “Population Apoptotic (%)” value [6] was 50% and 67%, the “Population Healthy Nuclei (%)” value [6] was 73% and 91% and the “Population Hoechst High Intensity Objects (%)” value [6] was 0%. The “Population Membrane Permeable-Phenotype (%)” value [6] was 4% and 0%, the “Population Mitochondria Different-Phenotype (%)” value [6] was 4% and 0% and the “Population Mitotic Cells (%)” value [6] was 50% and 32%. For the same compound, the “Population Normal (%)” value [6] was 100%, the “Population Pyknosed Nuclei (%)” value [6] was 13% and 6% and the “Population Tubulin-Different-Phenotype (%)” value [6] was 63% and 88%.
